Rows were chosen to be rich in hits. Some 4.1% of all compounds tested hit in one or more screens of this group.
ROMK mod: modulates human ROMK potassium channel activity | P48048 | Tet-inducible ROMK, thallium flux fluorescence; actives lie on both sides | B-score at 10 µM | actives 2% (n = 130,000);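 active means signal ratio slope over the read window, or its plate-corrected B-score, at least 3 SD from the plate mean, either direction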;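 further: B-score of the F/F0 ratio slope over 7 to 12 s after thallium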
Target sequence (P48048 whole entry, looked up): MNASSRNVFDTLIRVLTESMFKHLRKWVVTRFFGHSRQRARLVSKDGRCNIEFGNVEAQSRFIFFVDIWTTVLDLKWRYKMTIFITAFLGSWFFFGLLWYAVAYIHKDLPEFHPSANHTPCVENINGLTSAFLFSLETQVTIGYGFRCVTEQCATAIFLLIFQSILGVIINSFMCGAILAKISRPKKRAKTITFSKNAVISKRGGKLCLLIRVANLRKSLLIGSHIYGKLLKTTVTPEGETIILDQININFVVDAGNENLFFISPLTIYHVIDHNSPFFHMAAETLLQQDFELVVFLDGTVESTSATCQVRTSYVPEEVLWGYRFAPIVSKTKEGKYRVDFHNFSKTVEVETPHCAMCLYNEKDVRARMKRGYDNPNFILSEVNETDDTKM
Cl transport mod: modulators of human KCC2 chloride dependent transport; B-score of Tl+ flux slope (higher = more flux/activation; lower = inhibition) at 10 µM; KCC2 cells, thallium flux FluoZin-2 fluorescence; AID 1456; actives 2.2% (n = 190,000);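 active means thallium flux slope and its plate-corrected score both differing from the plate sample mean at a set confidence after two filtering rounds, in either direction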;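 further: slope of fluorescence scaled to starting intensity during 10 to 20 s after thallium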
Autophagy HCS: alters autophagy in cells; AID 463193; actives 0.98% (n = 190,000); MEF GFP-LC3 puncta imaging; test concentration mostly 10 µM; calls only at 10 µM (by protocol);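 active means percentage of spot-positive cells more than 3 SD above its plate mean, without a fluorescence outlier flag or 80% toxicity; inconclusive means no clear call, values can overlap the other calls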;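 further: spot-positive cell cutoff set from DMSO-treated cells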
Dynein transport: blocks dynein driven cargo transport along microtubules; 3617.4 mouse cells, GR-EGFP nuclear translocation imaging; test concentration mostly 20 µM; stimulated with dexamethasone, 1 µM; active compounds read low; z-score, hits read low; actives 0.47% (n = 220,000);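 active means plate z-score of nuclear minus cytoplasmic receptor signal below a set negative limit, without overly bright fluorescence or cell loss, cut at about -3.5 in these data, passing the limit was not always enough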;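 further: z-score of nuclear minus cytoplasmic ring GR-EGFP intensity difference per well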
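Also added – dexamethasone, 1.0 µM final · Buffer or medium – tet-free, stripped-serum medium · Schedule – induction 48 h, compound 1 h, agonist 30 min · Detection – formaldehyde fixation, Hoechst nuclear stain, 10x automated fluorescence imaging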
Redox H2O2 prof: compounds producing H2O2 with reducing agent – biochemical, NIH compound library profiling, artefact control for MLSCN library redox annotation, primary screen; activation, % at 10 µM; DTT-dependent redox cycling H2O2, phenol red/HRP absorbance; 100% = 100 µM peroxide control, 0% = buffer; actives 0.03% (n = 200,000);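 active means activation of at least 50% relative to the plate's high and low controls in the primary single-dose screen; inactive means activation below 50%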;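 further: compound incubated with DTT at 0.8 mM final as the reducing agent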
KCC2 secondary: confirmation of human KCC2 transport modulators; shares compounds with Cl transport mod; HEK293-KCC2, thallium flux, FluoZin2 fluorescence; active compounds read high; normalised thallium flux (F/F0 slope) at 10 µM; actives 15% (n = 3,700); AID 1713;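 active means thallium flux slope above the same plate's solvent-only control mean plus 3 SD; inconclusive means the two replicate wells disagree; inactive means no significant difference from solvent-only control wells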
KCC2 bumet counter: thallium flux despite bumetanide block in KCC2 cells, secondary assay 3 | shares compounds with Cl transport mod | HEK293-KCC2 + bumetanide/ouabain, thallium flux FluoZin2; active compounds read high | normalized thallium flux at 10 µM | actives 49% (n = 3,700);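 active means thallium entry rate above the same plate's blocked-transporter control wells by more than 3 SD; inconclusive means the two repeat wells disagree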;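 further: raw slope of fluorescence over initial fluorescence between 10 and 20 s after thallium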
KCC2 secondary2: KCC2 (human) modulation, second secondary assay; normalized thallium flux at 10 µM; actives 23% (n = 3,700); HEK293-KCC2, thallium flux FluoZin2 fluorescence; actives lie on both sides; F/F0 rise rate, 10–20 s post-thallium; shares compounds with Cl transport mod;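 active means thallium flux slope more than 3 SD above or below the plate's solvent-only control mean, mostly below; inconclusive means the two repeat wells disagreed; inactive means no significant shift from solvent-only controls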;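 further: raw slope with 0.1% DMSO as baseline and bumetanide as block control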
HEK293 Tl flux: counter-screen for KCC2 modulators: effect in parental HEK293 cells | shares compounds with Cl transport mod | thallium flux FluoZin2, ouabain; baseline-ratio fluorescence slope, 10–20 s after thallium | thallium flux rate (normalised fluorescence) at 10 µM | actives 46% (n = 3,700);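 active means thallium flux rate significantly above the same plate's solvent-only control wells, beyond their mean plus 3 SD; inconclusive means the two replicate wells gave conflicting results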
KCC2 retest ouab: KCC2 (human) modulation, ouabain retest. shares compounds with Cl transport mod. HEK293-KCC2, thallium flux FluoZin2 fluorescence; bidirectional: low = inhibitor, high = activator. raw Tl+ flux slope (below DMSO = inhibition, above = activation) at 10 µM. actives 48% (n = 3,700). AID 1717;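 active means thallium flux slope beyond 3 SD from same-plate DMSO control mean in most replicates, usually higher, sometimes lower; inconclusive means repeat tests gave conflicting results; inactive means no significant difference from controls in most replicates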;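 further: slope of initial-normalized fluorescence between seconds 10 and 20 after thallium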
HEK counter2: parental HEK flux effect, counter-screen 2. actives 33% (n = 3,700). thallium flux slope at 10 µM. HEK293 parental, thallium flux FluoZin-2 fluorescence slope. shares compounds with Cl transport mod;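 active means thallium flux slope above the same plate's solvent-control mean plus 3 SD in both duplicate wells; inconclusive means duplicate wells that disagreed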;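 further: run without ouabain in cells lacking the KCC2 cotransporter; slope of fluorescence scaled to its starting value between 10 and 20 s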
* hit, by the source's call; i = inactive; ? = inconclusive; . = not tested or not shown; ! = a repeat was not active.

SMILES	ROMK mod	Cl transport mod	Autophagy HCS	Dynein transport	Redox H2O2 prof	KCC2 secondary	KCC2 bumet counter	KCC2 secondary2	HEK293 Tl flux	KCC2 retest ouab	HEK counter2
COc1ccc(C2=CC(=O)OC(C)(c3ccccc3)O2)cc1 (stereo unspecified)	0.63	-0.48	i	-0.43	0	.	.	.	.	.	.
Cc1ccccc1NC(=S)N1CCC(NC(=O)c2ccco2)CC1	0.35	-0.024	i	0.29	0	.	.	.	.	.	.
Cc1cc(C(=O)Nc2nc3c(s2)CCCC3)no1	.	4.4*	i	1.3	0	0.011	0.015*	0.034	0.0091*	0.024	?
CCOC(=O)c1c(C)[nH]c(C(=O)COC(=O)C2(C)CC2(Cl)Cl)c1C (stereo unspecified)	-0.2	.	i	-0.017	0	0.0072	0.0042	0.028	0.0073	0.017	0.01
COc1cc(OC)cc(C(=O)N2CCN(Cc3ccccc3C(F)(F)F)CC2)c1	-1.5	.	i	-1.3	0	.	.	.	.	.	.
Cc1cc(OCC(=O)Nc2ccncc2)ccc1[N+](=O)[O-]	1.3	-1.4	i	-0.12	0	.	.	.	.	.	.
O=C(NCC(=O)N1CCN(S(=O)(=O)/C=C/c2ccccc2)CC1)c1ccc(Cl)cc1	.	0.48	.	-0.6	.	.	.	.	.	.	.
O=C(NCc1ccccc1)c1sc(=S)n2c1[nH]c(=O)c1ccccc12	.	20*	i	-1.5	2	0.0053	0.065*	?	0.056*	0.054*	0.045*
CCc1ccccc1NC(=O)CCc1nc(-c2cccs2)no1	-0.96	-0.54	i	1.3	0	.	.	.	.	.	.
O=C(N/N=C/c1cc([N+](=O)[O-])cc(Br)c1O)C12CC3CCC(CC(C3)C1)C2	.	8.3*	.	1.2	.	0.0087	0.017*	0.033	0.012*	?	?
O=c1c(-c2cnn(-c3ccccc3)c2)coc2cc(O)ccc12	0.54	-4.1*	i	-0.37	-1	0.0071	0.0059*	0.026*	0.0076	?	0.011
CC1Cc2ccccc2N1Cc1nc2scc(-c3cccs3)c2c(=O)[nH]1 (stereo unspecified)	.	3.9*	i	-0.31	-1	0.0079	0.0094*	0.029	0.0072	0.021	0.0093
CCOC(=O)c1sc2nc(CSc3nc4ccccc4n3CC)[nH]c(=O)c2c1C	.	2.1	i	1.5	3	.	.	.	.	.	.
O=C(O)c1ccc(N2CC3CC(C2)c2cccc(=O)n2C3)c(NC(=S)Nc2ccc(Cl)cc2Cl)c1 (stereo unspecified)	0.089	15*	i	1	0	0.011	0.015*	0.035	?	?	0.013
O=C(NC(=S)NCCC1=CCCCC1)c1ccco1	-0.15	79*	i	0.071	1	0.034*	0.16*	0.046*	?	0.11*	0.037*
O=C(c1sc2cccc(F)c2c1Cl)N1CCN(c2ncccn2)CC1	.	-0.31	i	2.2	0	.	.	.	.	.	.
CCOC(=O)c1sc2ncnc(NCC(c3cccs3)N(C)C)c2c1C (stereo unspecified)	.	.	i	-0.23	1	0.041*	0.17*	0.046*	0.093*	0.086*	0.035*
COc1cc(OC)cc(C(=O)NC(=S)N2CCCCCC2)c1	0.45	74*	i	-0.35	0	0.034*	0.11*	0.04*	0.062*	0.083*	0.021*
